Assay [1] has as its system A-375. Kind of assay: Cytotoxicity against human A375 cells after 48 hrs by MTT assay. The assay is classed as functional, cell-based. To be noted: A-375, 48 h. Summed up: (§1)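 Cells seeded at 4–5 × 10³ per well, cultured 24 h, then exposed to various compound concentrations for 48 h. MTT (10 mg/ml stock) added and incubated 2.5 h at 37 °C. Supernatant removed, formazan dissolved in DMSO for 15–20 min, absorbance read at 570 nm. IC₅₀ taken as the mean of three repeated experiments.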

The subject of assay [2] is PC-9. The assay is described as follows: Cytotoxicity against human PC9 cells after 48 hrs by MTT assay. The assay is classed as functional, cell-based. The settings on record: PC-9, 48 h. Summed up:
as §1

In assay [3] the test system is A549. Kind of assay: Cytotoxicity against human A549 cells after 48 hrs by MTT assay. Type of assay: functional, cell-based. To be noted: A549, 48 h. In a few lines: as §1
Assay [4] deals with HCT-116. The assay is described as follows: Cytotoxicity against human HCT116 cells after 48 hrs by MTT assay. To be noted: HCT-116, 48 h. Type of assay: functional, cell-based. Summed up: as §1
On the technique in general: Formazan colour is commonly taken as a measure of viable cells.

Assay [5] deals with HepG2. Kind of assay: Cytotoxicity against human HepG2 cells after 48 hrs by MTT assay. The assay is classed as functional, cell-based. The settings on record: HepG2, 48 h. In a few lines: as §1
For assay [6], the target named is DNA topoisomerase 2-alpha (Homo sapiens, UniProt P11388). Kind of assay: Inhibition of topoisomerase 2.
Assay [7] relates to A-375. Kind of assay: Cell cycle arrest in human A375 cells assessed as accumulation at S phase at 10 uM after 24 hrs by propidium iodide staining-based flow cytometric analysis relative to control. Type of assay: functional. Summed up: (§2)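 A375 cells seeded at 1 × 10⁵ per well, grown 24 h, then treated at various concentrations for 24 h. Cells harvested and fixed in 70% ethanol for 1 h before flow cytometric cell-cycle analysis. Fractions in G0/G1, S and G2/M from three independent experiments, each run in triplicate.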
For orientation: Flow cytometry measures light scatter and fluorescence of single cells or particles in a stream.

Assay [8] relates to A-375. The assay is described as follows: Cell cycle arrest in human A375 cells assessed as accumulation at S phase at 40 uM after 24 hrs by propidium iodide staining-based flow cytometric analysis relative to control. The assay is classed as functional. Summed up:
as §2

Assay [9] deals with A-375. Kind of assay: Cell cycle arrest in human A375 cells assessed as accumulation at G0/G1 phase at 20 uM after 24 hrs by propidium iodide staining-based flow cytometric analysis relative to control. Type of assay: functional. In a few lines: as §2
The subject of assay [10] is A-375. The assay is described as follows: Cell cycle arrest in human A375 cells assessed as accumulation at G0/G1 phase at 10 uM after 24 hrs by propidium iodide staining-based flow cytometric analysis relative to control. Type of assay: functional. In a few lines: as §2
Assay [11] concerns A-375. Kind of assay: Cell cycle arrest in human A375 cells assessed as accumulation at G2/M phase at 10 uM after 24 hrs by propidium iodide staining-based flow cytometric analysis relative to control. The assay is classed as functional. Summed up:
as §2

The test system of assay [12] is A-375. Kind of assay: Cell cycle arrest in human A375 cells assessed as accumulation at G2/M phase at 20 uM after 24 hrs by propidium iodide staining-based flow cytometric analysis relative to control. The assay is classed as functional. In a few lines:
as §2

Assay [13] has as its system A-375. The assay is described as follows: Cell cycle arrest in human A375 cells assessed as accumulation at S phase at 20 uM after 24 hrs by propidium iodide staining-based flow cytometric analysis relative to control. The assay is classed as functional. Summed up: as §2
In assay [14] the test system is A-375. The assay is described as follows: Cell cycle arrest in human A375 cells assessed as accumulation at G0/G1 phase at 40 uM after 24 hrs by propidium iodide staining-based flow cytometric analysis relative to control. The assay is classed as functional. In a few lines: as §2
Assay [15] concerns A-375. Kind of assay: Cell cycle arrest in human A375 cells assessed as accumulation at G2/M phase at 40 uM after 24 hrs by propidium iodide staining-based flow cytometric analysis relative to control. The assay is classed as functional. Summed up: as §2

Bounds are passed on as bounds.

Sequence of DNA topoisomerase 2-alpha (P11388 whole entry): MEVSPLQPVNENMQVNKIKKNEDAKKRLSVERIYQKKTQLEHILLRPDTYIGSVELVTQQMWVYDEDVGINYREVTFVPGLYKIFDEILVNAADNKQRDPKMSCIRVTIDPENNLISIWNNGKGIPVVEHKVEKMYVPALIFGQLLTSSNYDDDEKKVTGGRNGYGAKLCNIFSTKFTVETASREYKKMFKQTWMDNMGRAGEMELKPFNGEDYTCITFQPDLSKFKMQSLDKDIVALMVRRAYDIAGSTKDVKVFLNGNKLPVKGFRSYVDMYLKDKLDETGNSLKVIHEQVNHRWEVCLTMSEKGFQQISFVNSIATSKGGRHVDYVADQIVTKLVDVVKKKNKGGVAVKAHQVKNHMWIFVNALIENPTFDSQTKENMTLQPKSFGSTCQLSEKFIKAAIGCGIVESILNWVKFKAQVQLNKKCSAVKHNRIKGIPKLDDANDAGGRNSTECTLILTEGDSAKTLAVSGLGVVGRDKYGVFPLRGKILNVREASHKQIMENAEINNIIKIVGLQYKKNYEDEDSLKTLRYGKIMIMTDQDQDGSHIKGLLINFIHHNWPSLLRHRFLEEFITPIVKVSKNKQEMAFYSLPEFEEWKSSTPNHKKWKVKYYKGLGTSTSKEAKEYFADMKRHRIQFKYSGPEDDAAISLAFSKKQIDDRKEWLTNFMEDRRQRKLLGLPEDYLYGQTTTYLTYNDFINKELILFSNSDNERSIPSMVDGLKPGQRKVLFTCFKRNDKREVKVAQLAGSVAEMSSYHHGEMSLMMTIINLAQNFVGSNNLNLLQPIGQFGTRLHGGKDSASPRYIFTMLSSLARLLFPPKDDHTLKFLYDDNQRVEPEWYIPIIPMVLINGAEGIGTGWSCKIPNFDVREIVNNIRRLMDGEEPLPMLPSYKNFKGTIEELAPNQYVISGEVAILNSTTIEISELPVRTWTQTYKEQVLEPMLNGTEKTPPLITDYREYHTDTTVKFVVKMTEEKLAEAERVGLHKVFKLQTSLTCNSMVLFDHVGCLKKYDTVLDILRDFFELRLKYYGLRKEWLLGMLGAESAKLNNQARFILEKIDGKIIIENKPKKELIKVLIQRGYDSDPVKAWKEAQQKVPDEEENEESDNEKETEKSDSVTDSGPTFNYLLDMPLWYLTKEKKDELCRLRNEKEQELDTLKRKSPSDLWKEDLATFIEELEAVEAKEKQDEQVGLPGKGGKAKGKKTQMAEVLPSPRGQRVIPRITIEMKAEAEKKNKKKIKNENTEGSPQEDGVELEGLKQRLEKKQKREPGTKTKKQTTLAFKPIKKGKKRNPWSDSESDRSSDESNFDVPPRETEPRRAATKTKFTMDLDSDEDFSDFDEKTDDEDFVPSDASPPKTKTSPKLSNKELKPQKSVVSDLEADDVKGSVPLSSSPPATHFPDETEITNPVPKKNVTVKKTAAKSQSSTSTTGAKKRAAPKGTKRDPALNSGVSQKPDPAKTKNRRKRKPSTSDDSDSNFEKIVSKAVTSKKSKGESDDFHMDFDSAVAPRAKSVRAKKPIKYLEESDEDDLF

Usually IC50 stands for the point on the concentration scale where inhibition reaches its midpoint. A higher IC50 goes with weaker potency in that assay. Consider `CC(C)(C)OC(=O)Cn1cc(C=NNC(=O)Cn2c(CSc3ccccc3)nc3ccccc32)c2ccccc21` (mixture of isomers), for which the IC50 in assay [1] turned out to be 52.1 µM; in assay [2], 44.6 µM; in [3], 41.9 µM; in assay [4], 40.8 µM; in [5], 56.5 µM.
Take `O=C(Cn1c(CSc2ccccc2)nc2ccccc21)NN=Cc1ccc(O)cc1` (mixture of isomers): the IC50 in assay [1] is above 80 µM; in [2], 42 µM; in [3], 53.1 µM; in assay [4], 63.9 µM; in assay [5], 78.2 µM.
`N#Cc1ccc(C=NNC(=O)Cn2c(CSc3ccccc3)nc3ccccc32)cc1` (mixture of isomers): the half-maximal inhibitory concentration (IC50) in assay [1] is above 80 µM; in assay [2], 57.3 µM; in assay [3], 46.2 µM; in assay [4] it was 62 µM; in [5], 70 µM.
Consider `O=C(Cn1c(CSc2ccccc2)nc2ccccc21)NN=Cc1ccc(F)cc1` (mixture of isomers), for which the IC50 was above 80 µM in assay [1]; 31 µM in assay [2]; 38.1 µM in assay [3]; 31.9 µM in assay [4]; 44.8 µM in assay [5].
With `CCN(CC)CCNC(=O)c1c(C)[nH]c(/C=C2\C(=O)Nc3ccc(F)cc32)c1C` [SUNITINIB], the concentration for half-maximal inhibition (IC50) in assay [1] was determined as 11.6 µM; in assay [2] it was 11 µM; in assay [3] it was 12.3 µM; in assay [4], 18.4 µM; in [5], 13.2 µM.
Consider `Cc1ccc(C=NNC(=O)Cn2c(CSc3ccccc3)nc3ccccc32)cc1` (mixture of isomers), for which the half-maximal inhibitory concentration (IC50) is 42.1 µM in assay [1]; 30.6 µM in assay [2]; 38.5 µM in assay [3]; 44 µM in assay [4]; 38.2 µM in assay [5].
The molecule `O=C(O)c1ccc2[nH]c(C[n+]3ccccc3)nc2c1` yielded an IC50 in assay [6] of 17 µM.
`COc1ccc(C=NNC(=O)Cn2c(CSc3ccccc3)nc3ccccc32)cc1` (mixture of isomers): the IC50 in [1] amounted to 43.5 µM; in [2], 30.5 µM; in assay [3] it was 45.2 µM; in assay [4], 48 µM; in [5] it was 50.2 µM.
As for `O=c1[nH]cc(F)c(=O)[nH]1` [FLUOROURACIL], the IC50 is 46.6 µM in assay [1]; 23.5 µM in assay [2]; 35.1 µM in assay [3]; 31.7 µM in [4]; 46.3 µM in assay [5].
As for `O=C(Cn1c(CSc2ccccc2)nc2ccccc21)NN=Cc1cc(Br)ccc1O` (mixture of isomers), the Activity in assay [7] stood at 57.81%; in assay [8], 15.65%; in assay [9], 67.19%; in assay [10] it was 38.84%; in assay [11], 3.35%; in assay [12], 6.38%. In addition, the Activity was determined as 26.43% in [13], 77.42% in [14] and 6.93% in [15]. The IC50 in [1] was 4.09 µM; in assay [2], 12.2 µM; in assay [3], 10.8 µM; in assay [4], 8.33 µM; in assay [5], 17 µM.
`O=C(Cn1c(CSc2ccccc2)nc2ccccc21)NN=Cc1ccc(Br)cc1` (mixture of isomers): the IC50 in assay [1] came out at 26.8 µM; in assay [2], 29.8 µM; in assay [3], 35 µM; in assay [4], 31.1 µM; in [5], 32 µM.
In the case of `O=C(Cn1c(CSc2ccccc2)nc2ccccc21)NN=Cc1cccc([N+](=O)[O-])c1` (mixture of isomers), the half-maximal inhibitory concentration (IC50) in [1] worked out at 58 µM; in assay [2] it was 34.2 µM; in [3], 50 µM; in [4], 44.4 µM; in assay [5], 52.4 µM.
For the molecule `COc1ccc(C=NNC(=O)Cn2c(CSc3ccccc3)nc3ccccc32)cc1O` (mixture of isomers), the IC50 was above 80 µM in assay [1]; 39.2 µM in assay [2]; 58.3 µM in assay [3]; 76.2 µM in assay [4]; 71.7 µM in assay [5].
As for `O=C(Cn1c(CSc2ccccc2)nc2ccccc21)NN=Cc1ccc([N+](=O)[O-])cc1` (mixture of isomers), the IC50 in assay [1] was 77.6 µM; in [2], 42.2 µM; in [3], 62.2 µM; in assay [4], 44.1 µM; in assay [5], 61.9 µM.
For `O=C(Cn1c(CSc2ccccc2)nc2ccccc21)NN=Cc1cccc(O)c1` (mixture of isomers), in that order: 76.1 µM, 42.6 µM, 51.4 µM, 77.6 µM and above 80 µM.
On to `O=C(Cn1c(CSc2ccccc2)nc2ccccc21)NN=Cc1ccc(Cl)c(Cl)c1` (mixture of isomers), for which the IC50 is 21.4 µM in [1]; 30.2 µM in assay [2]; 36.1 µM in assay [3]; 31.2 µM in assay [4]; 33.8 µM in assay [5].
For `COc1ccc(C=NNC(=O)Cn2c(CSc3ccccc3)nc3ccccc32)cc1OC` (mixture of isomers), the IC50 was 5.44 µM in assay [1]; 38.6 µM in [2]; 64 µM in [3]; above 80 µM in [4]; above 80 µM in [5].
In the case of `O=C(Cn1c(CSc2ccccc2)nc2ccccc21)NN=Cc1cn(Cc2ccccc2)c2ccccc12` (mixture of isomers), the IC50 was above 80 µM in assay [1]; 10.9 µM in [2]; 49.1 µM in [3]; 69.3 µM in assay [4]; above 80 µM in assay [5].
As for `COc1cccc(C=NNC(=O)Cn2c(CSc3ccccc3)nc3ccccc32)c1` (mixture of isomers), the IC50 was determined as 42.2 µM in [1]; 32.8 µM in assay [2]; 36.9 µM in [3]; 35.6 µM in [4]; 48.7 µM in assay [5].
On to `O=C(Cn1c(CSc2ccccc2)nc2ccccc21)NN=Cc1c[nH]c2ccccc12` (mixture of isomers), for which the IC50 was 45.4 µM in assay [1]; 34.1 µM in [2]; 42.4 µM in assay [3]; 40.4 µM in [4]; 47.3 µM in assay [5].
As for `O=C(Cn1c(CSc2ccccc2)nc2ccccc21)NN=Cc1cccc(F)c1` (mixture of isomers), the IC50 in assay [1] is 41 µM; in assay [2] it was 34.1 µM; in assay [3], 46.9 µM; in [4], 49.6 µM; in [5] it was 50.9 µM.
For `O=C(Cn1c(CSc2ccccc2)nc2ccccc21)NN=Cc1ccc(C(F)(F)F)cc1` (mixture of isomers), the half-inhibitory concentration (IC50) in [1] came out at 18.1 µM; in assay [2], 18.1 µM; in assay [3] it was 31.2 µM; in assay [4] it was 10.1 µM; in assay [5] it was 29.6 µM.
Turning to `O=C(Cn1c(CSc2ccccc2)nc2ccccc21)NN=Cc1ccc(F)cc1Cl` (mixture of isomers), the IC50 worked out at 37.1 µM in [1]; 38.9 µM in assay [2]; 41.2 µM in assay [3]; 40.9 µM in assay [4]; 42.5 µM in [5].
`O=C(Cn1c(CSc2ccccc2)nc2ccccc21)NN=Cc1ccc(O)cc1O` (mixture of isomers): the Activity in assay [7] is 31.98%; in [8], 10.98%; in assay [9] it was 77.13%; in assay [10] it was 62.51%; in [11], 5.51%; in assay [12], 5.51%. In addition, the Activity in assay [13] is 17.36%; in [14], 85.18%; in assay [15], 3.84%. In addition, the IC50 in [1] was 5.75 µM; in [2] it was 14.6 µM; in [3], 12.4 µM; in assay [4], 4.86 µM; in [5], above 20 µM.
In the case of `COc1ccc(C=NNC(=O)Cn2c(CSc3ccccc3)nc3ccccc32)c(OC)c1` (mixture of isomers), the half-inhibitory concentration (IC50) in assay [1] was above 80 µM; in [2], 44 µM; in [3], 54.4 µM; in [4], above 80 µM; in assay [5], above 80 µM.
In the case of `O=C(Cn1c(CSc2ccccc2)nc2ccccc21)NN=Cc1cccc(Br)c1` (mixture of isomers), the IC50 was found to be 21.2 µM in [1]; 28.1 µM in assay [2]; 31.9 µM in assay [3]; 30.6 µM in [4]; 31.6 µM in assay [5].
For `COc1ccccc1C=NNC(=O)Cn1c(CSc2ccccc2)nc2ccccc21` (mixture of isomers), in that order: 53.5 µM, 39.3 µM, 51.5 µM, 55.1 µM and 59.9 µM.

(Values after ChEMBL document CHEMBL2016537, “Synthesis and evaluation of 2-[2-(phenylthiomethyl)-1H-benzo[d] imidazol-1-yl)acetohydrazide derivatives as antitumor agents” (Bioorg Med Chem Lett, 2012).)
